PGC1a acetyl up – raises PGC1a acetylation signal in U2OS cells | U2OS PGC1a acetylation AlphaScreen, overnight | activation, % at 15.6 µM | hit rate 0.21% among 350,000 | AID 651723;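 active means every replicate reaching activation of at least 50%, whatever the mean replicate activation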;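 further: hits raise the AlphaScreen acetylation signal above neutral controls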
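System – flag-PGC1a/GCN5 U2OS cells · Quantity – 7000 U2OS cells per well · Signal – AlphaScreen proximity luminescence, anti-acetyl-lysine antibody · Schedule – overnight compound treatment, 37 °C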
* hit, by the source's call. The sample as a whole holds a higher share of hits than the screen did.

SMILES | PGC1a acetyl up
Cc1c(CCOC(=O)CC23CC4CC(CC(C4)C2)C3)sc[n+]1Cc1ccccc1 | 60.9*
CC1CC(=O)c2c(cc3c(-c4c(O)cc(O)c5c(O)c6c(cc45)OC(C)CC6=O)c(O)cc(O)c3c2O)O1 (configuration not stated) | -63.4
CC1C(=O)CCCCCCCCCC2C1(N1CCOCC1)CS2(=O)=O (configuration not stated) | 61.4*
CCn1c(Oc2ccccc2F)nc2c1c(=O)n(C)c(=O)n2C | -40.4
CNC[C@@H](CC1CCCCC1)NC[C@H](CC(C)C)NCCc1cccc(C(F)(F)F)c1 | -87.5
CN(C)C(=S)Nc1ccc(Br)c(Cl)c1 | -52.2
COc1ccccc1C(=O)Oc1cc(N)n(S(=O)(=O)c2ccc(C)cc2)n1 | -42.5
O=C(NCc1ccc2c(c1)OCO2)c1nc(S(=O)(=O)Cc2ccccc2)ncc1Cl | 73.7*
COc1ccc(S(=O)(=O)N2CCOCC2)cc1NC(=O)CCNC(=O)c1ccc([N+](=O)[O-])cc1 | 419.4*
CCOC(=O)C1=CC[C@@H](c2ccc(OC)cc2)N(S(=O)(=O)c2ccc(C)cc2)[C@H]1CC | 90.3*
CN(C[C@H]1N[C@@H](CO)[C@@H]1c1ccc(C2=CCCC2)cc1)C(=O)c1ccc(F)cc1 | -78.8
CC(N=C1NS(=O)(=O)c2ccccc21)C(=O)NCCCc1ccccc1 (configuration not stated) | -46.5
CC(=O)Nc1ccc(S(=O)(=O)N2CCN(c3ccccn3)CC2)cc1 | -52.8
O=C1Nc2c(Br)cc(Br)c3cccc1c23 | -40.4
O=C(CCCc1nc(-c2ccccc2Cl)no1)NCc1cccnc1 | 98.0*
COc1cccc(N2C(=NC(=O)c3ccccc3)SC3CS(=O)(=O)CC32)c1 (configuration not stated) | -40.9
COc1cccc(Cn2c(NCc3cccnc3)nc3c2c(=O)n(C)c(=O)n3C)c1 | -71.3
CCOC(=O)CNC(=O)OC1CCN2Cc3ccccc3N=C12 (configuration not stated) | -77.5
CC1CCc2sc(C(=O)Nc3nnc(SCc4ccc(F)cc4)s3)cc2C1 (configuration not stated) | -94.0
O=C(NC(=S)Nc1cccc(Cl)c1N1CCCCC1)c1ccco1 | 104.4*
CCOc1ccc(C(C)=O)cc1CSC(=N)N | -40.3
O=C(CSc1nc2ccc(Cl)cc2[nH]1)c1ccc2c(c1)OCO2 | -49.1
O=C(C[C@H]1CC[C@@H]2[C@H](COC[C@@H](O)CN2S(=O)(=O)c2ccc(F)cc2)O1)NCCN1CCCCC1 | -47.4
NS(=O)(=O)c1ccc(CCNC2CC(=O)N(Cc3ccccc3)C2=O)cc1 (configuration not stated) | -46.1
CCC(C)(C)n1nnnc1CN(Cc1ccc(Cl)cc1)Cc1ccco1 | 81.8*
SMILES | PGC1a acetyl up
C[C@@H]1CN([C@H](C)CO)C(=O)c2cc(/C=C/c3ccccc3)cnc2O[C@@H]1CN(C)Cc1cccnc1 | -64.7
COc1cc(C(C)=O)ccc1OCC(O)CN1CCN(c2ccc(C)c(C)c2)CC1 (configuration not stated) | -40.0
O=C1/C(=C\c2ccco2)SC(=S)N1Cc1ccccc1 | -41.1
COC(=O)c1ccc2c(c1)C(C)(C)C(/C=C/c1ccccc1O)=[N+]2C | 51.8*
C=CCOc1ccccc1CNc1ccc2[nH]c(=O)[nH]c2c1 | -43.8
Cc1ccc(C(=O)Cn2c(C(=O)OCCO)cc3ccccc32)cc1 | 65.3*
Cc1cccc(NS(=O)(=O)c2ccc(NC(=O)CN(c3cc([N+](=O)[O-])ccc3C)S(C)(=O)=O)cc2)c1 | 377.6*
Cc1ccc(NC2=C(Cl)C(=O)c3ccccc3C2=O)cc1 | -53.2
C=CCSc1nccc(-c2cc(Cl)sc2Cl)n1 | 50.6*
CC(C)OC(=O)c1c(F)c(F)c(N2CCOCC2)c(F)c1F | -57.4
CCc1nnc(NC(=O)Cc2ccc(S(=O)(=O)N3CCCCC3)cc2)s1 | 64.9*
CN(Cc1ccccc1)S(=O)(=O)c1ccc(S(=O)(=O)N(Cc2ccc(F)cc2)C2CCCC2)cc1 | -44.0
CCN(CC)S(=O)(=O)c1ccc(C(=O)N(c2ccccc2)C2C=CS(=O)(=O)C2)cc1 (configuration not stated) | -46.1
COc1ccc(OC)c(N(CC(=O)Nc2ccccc2)S(C)(=O)=O)c1 | -42.7
Cc1noc(C)c1S(=O)(=O)N(C)C[C@H]1Oc2ccc(NC(=O)Nc3ccccc3)cc2CC(=O)N([C@H](C)CO)C[C@H]1C | -55.7
O=Nc1ccc(O)c2ncccc12 | 245.0*
Cc1ccc(N2CCN(CC(O)COC3CCCCC3)CC2)cc1 (configuration not stated) | 82.0*
C[C@H](CO)N1C[C@H](C)[C@H](CN(C)S(C)(=O)=O)Oc2ncc(-c3cc4ccccc4o3)cc2C1=O | -46.9
C[C@@H]1CN([C@H](C)CO)C(=O)c2cc(-c3ccccc3)cnc2O[C@H]1CN(C)C(=O)Cc1ccccn1 | -51.4
CC/C(=C(\c1ccccc1)c1ccc(OCCN(C)C)cc1)c1ccccc1 | 124.4*
COc1ccc(Cn2nnnc2C(C(C)C)N(Cc2ccco2)Cc2cccs2)cc1 (configuration not stated) | 56.4*
Nc1[nH]ncc1N=Nc1ccc(Cl)cc1 | 65.3*
CCn1nnc(NC(=O)c2ccc(C(C)(C)C)cc2)n1 | -41.0
O=C(OCc1nnc(-c2ccccc2)o1)C1=COCCO1 | -60.9
COc1ccc(CCNC(=O)COc2ccc(S(=O)(=O)N3CCCC3)cc2)cc1 | -47.6
SMILES | PGC1a acetyl up
CCC(=O)N(C)C[C@@H]1Oc2ncc(C#CCc3ccccc3)cc2C(=O)N([C@H](C)CO)C[C@@H]1C | -100.6
CC(/C=N/N1CCN(Cc2ccccc2)CC1)=C\c1ccccc1 | -44.2
C[C@@H]1CN([C@@H](C)CO)C(=O)c2cc(C3=CCCC3)cnc2O[C@@H]1CN(C)C(=O)Nc1cccc(F)c1 | 131.2*
CSCC(O)Cn1[nH]c(=O)c2cc(Cl)c(Cl)cc2c1=O (configuration not stated) | -83.7
CCOC(=O)c1c(C)n(C)c2ccc(OCC(O)Cn3nc(C)c(Br)c3C)cc12 (configuration not stated) | 61.0*
CCN1CCN(C(=O)c2c(-c3c(F)cccc3Cl)noc2C)CC1 | 71.2*
O=C(c1nc2nc(-c3ccccc3)cc(C(F)(F)F)n2n1)N1CCCCC1 | -41.1
Cc1nnc(SCC(=O)N2CCC(c3noc4ccc(F)cc34)CC2)s1 | -57.5
Nc1nccc(-c2ccc(-n3cnc4ccccc43)cc2)n1 | -43.8
CC(C)c1ccc(/C=C2\CC/C(=C\C=N\N(C)C)C2=O)cc1 | 57.1*
CCOC(=O)c1c(NC(=O)c2c(Br)cnn2CC)sc(C)c1C | 82.8*
CCCCOc1ccc(C(=O)C(CN2CCOCC2)c2ccccc2)cc1 (configuration not stated) | -79.6
CC(C)(C)c1ccc(NC(=O)N2CCN(c3ccc([N+](=O)[O-])cn3)CC2)cc1 | 191.5*
CC(C)c1ccccc1NC(=O)Cn1c(-c2ccccc2Cl)nc2ccccc21 | -43.3
CC(=O)c1c(N2CCOCC2)nc(=O)n(-c2ccccc2)c1C | -44.3
CC(=O)c1cccc(-c2ccnc3c2CC(C(=O)Nc2ccc4c(c2)OCO4)O3)c1 (configuration not stated) | 57.9*
